Structures can show the parent of a compound that is named as a salt.
How the values were obtained:
Assay type in all cases: functional
PC-3 = experiment: Growth inhibition of human PC3 cells at 10 uM after 48 hrs by MTT assay; details: PC-3, 48 h, read-out: GI
In short: (§1)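 MTT assay. Suspension or adherent cells were exposed to compound for 48 h. OD was read at 570 nm (reference 620 nm), with untreated control OD set as 100% viability. Results are percent growth inhibition, mean ± SD of three independent experiments.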

HL-60 [1] = experiment: Growth inhibition of human HL60 cells at 10 uM after 48 hrs by MTT assay; details: HL-60, 48 h, read-out: GI; in short: as §1
HL-60 [2] = experiment: Induction of mitochondrial membrane potential loss in human HL60 cells at 4 uM after 6 hrs by rhodamine-123 staining method (reference value: 7%)
HL-60 [3] = experiment: Cell cycle arrest in human HL60 cells assessed as S phase cells at 4 uM after 6 hrs by PI staining-based flow cytometric analysis (reference value: 49%)
HL-60 [4] = experiment: Cell cycle arrest in human HL60 cells assessed as accumulation of G0/G1 phase cells at 4 uM after 6 hrs by PI staining-based flow cytometric analysis (reference value: 48%)
HL-60 [5] = experiment: Induction of apoptosis in human HL60 cells at 4 uM after 6 hrs by PI-staining based flow cytometric analysis (reference value: 0.7 %)
HL-60 [6] = experiment: Cell cycle arrest in human HL60 cells assessed as G2/M phase cells at 4 uM after 6 hrs by PI staining-based flow cytometric analysis (reference value: 3%)
MCF7 = experiment: Growth inhibition of human MCF7 cells at 2 uM after 48 hrs by MTT assay; details: MCF7, 48 h, read-out: GI

O=c1[nH]cc(F)c(=O)[nH]1 [FLUOROURACIL]
inhibition of growth at 10 µM (PC-3): 72%
inhibition of growth at 10 µM (HL-60 [1]): 84%

CC[C@@]1(O)C(=O)OCc2c1cc1n(c2=O)Cc2cc3ccccc3nc2-1 [CAMPTOTHECIN]
Activity (HL-60 [2]): 51%
Activity (HL-60 [3]): 6%
Activity (HL-60 [4]): 88%
Activity (HL-60 [5]): 69%
Activity (HL-60 [6]): 6%

COc1cccc2c1C(=O)c1c(O)c3c(c(O)c1C2=O)C[C@@](O)(C(=O)CO)C[C@@H]3O[C@H]1C[C@H](N)[C@H](O)[C@H](C)O1 [DOXORUBICIN HYDROCHLORIDE]
inhibition of growth at 2 µM (MCF7): 90%

From ChEMBL document CHEMBL2331355, “Synthesis, structure activity relationship and mode of action of 3-substitutedphenyl-1-(2,2,8,8-tetramethyl-3,4,9,10-tetrahydro-2H,8H-pyrano[2,3-f]chromen-6-yl)-propenones as novel anticancer agents in human leukaemia HL-60 cells” (Eur J Med Chem, 2013)
